Laboratory results: ChEMBL document CHEMBL1154187, “Synthesis and biological evaluation of 2-heteroarylthioalkanoic acid analogues of clofibric acid as peroxisome proliferator-activated receptor alpha agonists” (J Med Chem, 2009)
Activity calls are given as the source filed them. No cut-off for these calls is given here.

Legend:
Format in all cases: functional, cell-based
[1] = target: T1, Peroxisome proliferator-activated receptor alpha (Homo sapiens) (UniProt Q07869); experiment: Agonist activity at human PPARalpha expressed in HEK293 cells assessed as receptor transactivation at 150 uM by luciferase reporter gene assay relative to control
T1 sequence (whole entry): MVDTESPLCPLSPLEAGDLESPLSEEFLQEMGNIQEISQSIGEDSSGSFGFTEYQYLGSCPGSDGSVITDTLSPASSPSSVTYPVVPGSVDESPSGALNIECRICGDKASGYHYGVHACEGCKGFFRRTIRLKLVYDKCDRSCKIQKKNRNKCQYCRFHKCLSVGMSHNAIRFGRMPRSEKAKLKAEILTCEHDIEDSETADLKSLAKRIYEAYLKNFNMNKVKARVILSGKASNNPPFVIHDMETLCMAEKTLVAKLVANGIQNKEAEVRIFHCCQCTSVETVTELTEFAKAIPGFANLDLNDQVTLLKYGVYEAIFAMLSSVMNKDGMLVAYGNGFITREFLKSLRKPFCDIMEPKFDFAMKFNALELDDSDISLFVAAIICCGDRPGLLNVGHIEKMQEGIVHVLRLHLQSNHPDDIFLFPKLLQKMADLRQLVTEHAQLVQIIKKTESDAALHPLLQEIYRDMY
Summary of the method: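 Cells co-transfected by calcium phosphate with human PPARα expression plasmid, luciferase reporter and renilla in serum-free medium. Ligand in DMSO (≤0.1% v/v final) added 6 h post-transfection at 150 μM. Luciferase normalized to renilla, expressed as fold activation over untreated cells; at least three separate experiments, mean ± SEM.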

[2] = target: T2, Peroxisome proliferator-activated receptor alpha (Homo sapiens, UniProt Q07869); experiment: Agonist activity at human PPARalpha expressed in HEK293 cells assessed as receptor transactivation at by luciferase reporter gene assay
T2 sequence (Q07869 whole entry): T1 sequence (whole entry)
Summary of the method: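 Human PPARα reporter-gene transactivation: calcium phosphate co-transfection of receptor plasmid, luciferase reporter and renilla. Ligand in DMSO (≤0.1% v/v final) added 6 h after transfection at five concentrations, 1 to 150 μM. At least three separate experiments, ± SEM.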

[3] = target: T1, Peroxisome proliferator-activated receptor alpha (Homo sapiens); experiment: Agonist activity at PPARalpha in human HepG2 cells assessed as increase in CPT1A mRNA expression at 150 uM after 48 hrs by RTqPCR relative to untreated control
Summary of the method: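 HepG2 grown in DMEM + 10% FBS, 37 °C, 5% CO2; 1×10^6 cells seeded in six-well dishes, grown 24 h, then given ligand at 150 μM or DMSO vehicle for 48 h. Total RNA by TRIzol; SYBR Green RTqPCR, primers 150 nM final, 60 ng cDNA, 40 cycles. CPT1A normalized to cyclophilin and to vehicle-treated cells; mean ± SEM of four determinations in duplicate.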

Row | SMILES | fold change (FC) [1] | EC50 [2] | Activity [1] | Activity [3] | fold change (FC) [3]
1 | O=C(O)C(Sc1nc2cc(Cl)ccc2s1)c1ccccc1 (racemic) | 1.6 | 14.3 µM | – | – | –
2 | CC(C)(Sc1nc2ccc(Br)cc2s1)C(=O)O | 2.6 | 45.8 µM | – | – | –
3 | CC(Sc1nc2ccc(Br)cc2s1)C(=O)O (racemic) | 1.9 | 84.3 µM | – | – | –
4 | CCCCCCC(Sc1nc2cc(Cl)ccc2s1)C(=O)O (racemic) | – | – | inactive | – | –
5 | CC(Sc1nc2cc(Cl)ccc2s1)C(=O)O (racemic) | 3.4 | 62.5 µM | – | – | –
6 | C[C@H](Sc1nc2cc(Cl)ccc2s1)C(=O)O | 2.6 | 55.9 µM | – | – | –
7 | CC(C)(Sc1nc2cc(Br)ccc2s1)C(=O)O | 4.5 | 2.5 µM | – | Active | –
8 | CC(C)(Sc1nc2cc(Cl)ccc2s1)C(=O)O | 1.6 | 35.9 µM | – | – | –
9 | CC(Sc1nc2cc(Br)ccc2s1)C(=O)O (racemic) | 3.2 | 9.3 µM | – | – | –
10 | CCOc1ccc2nc(SC(C)(C)C(=O)O)sc2c1 | 3.3 | 69.3 µM | – | – | –
11 | CC(C)(Sc1nc2ccc(C(F)(F)F)cc2s1)C(=O)O | 1.7 | 36.1 µM | – | – | –
12 | CC(C)(Sc1ccccn1)C(=O)O | – | – | inactive | – | –
13 | COc1ccc2sc(SC(C)(C)C(=O)O)nc2c1 | 2 | 45.8 µM | – | – | –
14 | CCOc1ccc2nc(SC(C)C(=O)O)sc2c1 (racemic) | 2.6 | 9.8 µM | – | – | –
15 | COc1ccc2sc(S[C@@H](C)C(=O)O)nc2c1 | 2.9 | 1.9 µM | – | Active | –
16 | CC(C)(Sc1nc2cc(C#N)ccc2s1)C(=O)O | 1.9 | 46.3 µM | – | – | –
17 | CC(C)(Sc1nc2ccccc2s1)C(=O)O | – | – | inactive | – | –
18 | CC(Sc1nc2cc(C#N)ccc2s1)C(=O)O (racemic) | – | – | inactive | – | –
19 | COc1ccc2sc(SC(C)C(=O)O)nc2c1 (racemic) | 2.9 | 33.3 µM | – | – | –
20 | CC(C)(Sc1nc2ccc(C#N)cc2s1)C(=O)O | – | – | inactive | – | –
21 | CC(C)(Sc1cccs1)C(=O)O | – | – | inactive | – | –
22 | CC(C)(Oc1ccc(Cl)cc1)C(=O)O | 1.6 | – | – | – | 2
23 | CC(C)(Sc1nc2ccc(Cl)cc2s1)C(=O)O | 1.7 | 38.9 µM | – | – | –
24 | CC(C)(Sc1ccc(Cl)s1)C(=O)O | 2.8 | 1.8 µM | – | – | 2
25 | COc1ccc2sc(S[C@H](C)C(=O)O)nc2c1 | 2.3 | 57.3 µM | – | – | –
26 | C[C@@H](Sc1nc2cc(Cl)ccc2s1)C(=O)O | 4.5 | 73.5 µM | – | – | –
27 | CCCC(Sc1nc2ccc(OCC)cc2s1)C(=O)O (racemic) | 4.7 | 14.8 µM | – | – | –
28 | CCCC(Sc1nc2cc(Cl)ccc2s1)C(=O)O (racemic) | 2.7 | 9.3 µM | – | – | –
29 | CC(C)(Sc1nc2cc(C(F)(F)F)ccc2s1)C(=O)O | – | – | inactive | – | –
